Reference: BindingDB's records for doi:10.1016/j.bmcl.2017.04.043 (Vanderbilt University Medical Center, 2017)

Columns and labels:
Cytochrome P450 1A2 = biological target: T1, Cytochrome P450 1A2 (Homo sapiens, UniProt P05177); test: ChEBML_1679936
T1 sequence (P05177 whole entry): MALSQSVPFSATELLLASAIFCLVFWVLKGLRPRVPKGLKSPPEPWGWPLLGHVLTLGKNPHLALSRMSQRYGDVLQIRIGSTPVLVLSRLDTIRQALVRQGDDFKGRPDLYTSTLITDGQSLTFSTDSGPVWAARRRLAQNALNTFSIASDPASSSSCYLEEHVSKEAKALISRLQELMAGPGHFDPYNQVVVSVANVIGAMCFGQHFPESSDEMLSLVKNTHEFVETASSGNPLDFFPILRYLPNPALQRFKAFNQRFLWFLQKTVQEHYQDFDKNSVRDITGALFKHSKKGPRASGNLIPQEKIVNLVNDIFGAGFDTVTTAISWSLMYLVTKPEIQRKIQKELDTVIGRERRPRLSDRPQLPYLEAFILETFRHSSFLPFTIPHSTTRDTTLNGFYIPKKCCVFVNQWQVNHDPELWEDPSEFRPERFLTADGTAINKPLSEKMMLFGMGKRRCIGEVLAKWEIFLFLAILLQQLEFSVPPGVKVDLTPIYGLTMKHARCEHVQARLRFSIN
Source text: Induction of CYP1A2 in cryopreserved human hepatocytes measured after 48 hrs

[1] = biological target: T2, Muscarinic acetylcholine receptor M4 (Homo sapiens, UniProt P08173); test: ChEBML_1679899
T2 sequence (P08173 whole entry): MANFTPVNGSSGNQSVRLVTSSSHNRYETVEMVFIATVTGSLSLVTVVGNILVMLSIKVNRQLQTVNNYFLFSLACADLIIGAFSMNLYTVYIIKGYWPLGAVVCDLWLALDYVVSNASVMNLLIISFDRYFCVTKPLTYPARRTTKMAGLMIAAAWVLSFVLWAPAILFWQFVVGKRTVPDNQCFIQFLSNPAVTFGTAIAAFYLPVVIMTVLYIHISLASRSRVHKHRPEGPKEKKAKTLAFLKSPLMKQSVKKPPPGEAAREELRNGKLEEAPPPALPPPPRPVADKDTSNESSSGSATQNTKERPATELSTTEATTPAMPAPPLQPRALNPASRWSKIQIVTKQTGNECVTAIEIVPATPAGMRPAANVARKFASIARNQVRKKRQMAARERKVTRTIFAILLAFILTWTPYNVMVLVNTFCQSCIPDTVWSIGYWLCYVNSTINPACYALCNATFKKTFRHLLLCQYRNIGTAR
Source text: (§1) Positive allosteric modulation of human M4 receptor expressed in CHO cells coexpressing Gqi5 assessed as increase in acetylcholine-induced calcium mobilization

[2] = biological target: T2, Muscarinic acetylcholine receptor M4; test: as §1
How it was run: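 Calcium mobilization in CHO cells expressing hM4 with Gqi5. Compound added in presence of a fixed EC20 concentration of acetylcholine. Values are means of three independent experiments, each run in triplicate.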

Compound | EC50 [1] [nM] | EC50 [2] [nM] | other results
Cc1nnc2sc(C(=O)NCc3ccc(-c4cccnc4F)cc3)c(N)c2c1C |  |  | EC50 (Cytochrome P450 1A2): > 50000 nM
Cc1cc(-c2ccc(CNC(=O)c3sc4nnc(C)c(C)c4c3N)cc2)cnc1F | 776 |  | 
Cc1nnc2sc(C(=O)NCc3ccc(-c4ccnc(F)c4)cc3)c(N)c2c1C |  | 49 | 
Cc1nnc2sc(C(=O)NCc3ccc(-c4ccncc4)cc3)c(N)c2c1C |  | 26.9 | 
Cc1nnc2sc(C(=O)NCc3ccc(-c4cccnc4)cc3)c(N)c2c1C | 63.1 |  | 
Cc1nnc2sc(C(=O)NCc3ccc(-c4cnccn4)cc3)c(N)c2c1C |  | 100 | 
